37 sequences from the array DNA melting data of Ke et al. (doi:10.1101/2024.01.08.574731) can be followed below.

Data set [1] can be described thus: melting temperature; fluorescence melt of hairpins on a sequencing array, two-state fit, raised by 9.35 °C to match UV melts. The settings on record: sodium 0.088 M. Put shortly: (§1)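 Bootstrapped two-state fits yielded melting temperature and folding enthalpy for library hairpins. Cy3 fluorescence, with annealed Cy3 and quencher oligos, was imaged on a sequenced MiSeq flow cell in 50 mM Na-HEPES pH 8.0, 25 mM NaCl in 2.5 °C steps up to 60 °C, and normalised to pre-quench Cy3 and to control constructs. Four replicates were combined by inverse variance, and fitted temperatures were raised by 9.35 °C to match UV melts.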

A short description of data set [2]: folding enthalpy; higher = less favourable; fluorescence melt of hairpins on a sequencing array, two-state fit. The settings on record: sodium 0.088 M. Put shortly:
as §1

For GGGATAGCGAAAGCTCCC (((..(((....)))))), the Tm in data set [1] was 50.1 °C. For the same sequence, the folding enthalpy in data set [2] is -21.8 kcal/mol.

GCTTGGCGAAAGCGACGC ((.(.((....)).).)): the Tm in data set [1] came out at 45.5 °C. For the same sequence, in data set [2], the folding enthalpy is -13.2 kcal/mol.

Regarding GATAAGGGAAACCCTATC ((((.((....)).)))), the Tm in data set [1] is 30.6 °C. In addition, the folding enthalpy in data set [2] was -15.6 kcal/mol.

Regarding GATCGTAATAACGATC ((((((....)))))), the Tm in data set [1] was 53.9 °C. In addition, in data set [2], the folding enthalpy was -37 kcal/mol.

Take GATCAATCTTTGATC ((((((...)))))): the Tm in data set [1] is 44.6 °C. In data set [2], the folding enthalpy was -28.2 kcal/mol.

As to GATCGTGTGAACGATC ((((((....)))))), the Tm in data set [1] stood at 62.7 °C. The folding enthalpy in data set [2] was -39.2 kcal/mol.

Regarding GGGAGCGAAAGCTCACCC ((((((....)))..))), in data set [1], the Tm was determined as 57.2 °C. Further, the folding enthalpy in data set [2] was -11.2 kcal/mol.

For GTCGGTGGAAACACTGAC (((.(((....))).))), in data set [1], the Tm is 54.4 °C. In addition, the folding enthalpy in data set [2] was -40.6 kcal/mol.

For the sequence GATCACGACCGTGATC ((((((....)))))), in data set [1], the Tm is 63.6 °C. Further, the folding enthalpy in data set [2] was -46.1 kcal/mol.

With GCGTTTATACGC ((((....)))), the Tm in data set [1] worked out at 55.7 °C. In data set [2], the folding enthalpy is -27.7 kcal/mol.

As for GTAGTCGAAAGACACTAC ((((((....)))..))), the Tm in data set [1] was found to be 39.6 °C. For the same sequence, the folding enthalpy in data set [2] is -19.7 kcal/mol.

As for GGCGTCGGAAACAACGCC (((((.(....).))))), the Tm in data set [1] was 55.2 °C. For the same sequence, the folding enthalpy in data set [2] was -40.6 kcal/mol.

Consider GAATGCCGAAAGGCGTTC (((.(((....))).))), for which the Tm in data set [1] was 61.6 °C. Further, the folding enthalpy in data set [2] is -27.7 kcal/mol.

Regarding GAGCGCCGAAAGGCCCTC (((.(((....))).))), the Tm in data set [1] amounted to 47.6 °C. Also, the folding enthalpy in data set [2] is -15.4 kcal/mol.

In the case of GCACCTGGAAACAGGCGC ((.((((....)))).)), the Tm in data set [1] amounted to 53.5 °C. The folding enthalpy in data set [2] was -46.8 kcal/mol.

GCCATGGGAAACCATAGC ((.((((....)))).)): the Tm in data set [1] was 36.5 °C. The folding enthalpy in data set [2] is -25.6 kcal/mol.

For GCACAAGGAAACTCGTGC ((((.((....)).)))), the Tm in data set [1] is 43.8 °C. In data set [2], the folding enthalpy was -31.4 kcal/mol.

GAATCAGGAAACTGATCC (.(((((....))))).): in data set [1], the Tm worked out at 32.6 °C. Further, the folding enthalpy in data set [2] is -15.4 kcal/mol.

As to GAGTGAACGAAAGTTCTC (((..(((....)))))), the Tm in data set [1] is 29.9 °C. Moreover, in data set [2], the folding enthalpy is -11.3 kcal/mol.

Turning to GCATCAGGAAACTGATGC (((((((....))))))), the Tm in data set [1] was 67.1 °C. In data set [2], the folding enthalpy is -46.9 kcal/mol.

For the sequence GAAAGACGAAAGTCGTTC (((.(((....))).))), the Tm in data set [1] was found to be 46 °C. Also, in data set [2], the folding enthalpy is -15.1 kcal/mol.

Take GATCAACGTCTTGATC ((((((....)))))): the Tm in data set [1] is 42.6 °C. Besides, in data set [2], the folding enthalpy is -30.9 kcal/mol.

As to GAAAAAACGAAAGTTTTC (((..(((....)))))), the Tm in data set [1] stood at 30.9 °C. Besides, the folding enthalpy in data set [2] was -13.4 kcal/mol.

Turning to GCCGTCGAAAGACGCGGC ((((((....)))..))), the Tm in data set [1] was found to be 61.3 °C. Also, the folding enthalpy in data set [2] is -15 kcal/mol.

As for GATCGCAATGGCGATC ((((((....)))))), the Tm in data set [1] was 67.4 °C. In data set [2], the folding enthalpy was -35.6 kcal/mol.

For GAGGGCGAAAGCCACCTC ((((((....)))..))), in data set [1], the Tm is 38.1 °C. The folding enthalpy in data set [2] was -11 kcal/mol.

Consider GAACATCCGAAAGGATTC (((..(((....)))))), for which the Tm in data set [1] came to 26.3 °C. In addition, the folding enthalpy in data set [2] is -11.7 kcal/mol.

For GTATTTCGAAAGAAGTAC (((.(((....))).))), in data set [1], the Tm was 40.4 °C. In addition, the folding enthalpy in data set [2] is -34.3 kcal/mol.

As for GATCGGCGTTCCGATC ((((((....)))))), the Tm in data set [1] came to 56.3 °C. Moreover, the folding enthalpy in data set [2] is -39.3 kcal/mol.

Consider GATCCGAGACCGGATC ((((((....)))))), for which, in data set [1], the Tm is 54.4 °C. In addition, in data set [2], the folding enthalpy was -36.6 kcal/mol.

Take GATCCTCCCTAGGATC ((((((....)))))): the Tm in data set [1] worked out at 50.8 °C. For the same sequence, the folding enthalpy in data set [2] is -39.7 kcal/mol.

GATTAACGAAAGTTATC (((.(((....)))))): the Tm in data set [1] came to 31.3 °C. In addition, in data set [2], the folding enthalpy is -13.2 kcal/mol.

For the sequence GAACACGAAAGTGTTTTC ((((((....)))..))), the Tm in data set [1] amounted to 49 °C. In addition, in data set [2], the folding enthalpy was -15.1 kcal/mol.

In the case of GCTAACGAAAGTTAGC ((((((....)))))), the Tm in data set [1] worked out at 66.8 °C. Further, in data set [2], the folding enthalpy was -35.1 kcal/mol.

With GCGCTTCGAAAGAATCGC (((.(((....))).))), in data set [1], the Tm turned out to be 51.8 °C. For the same sequence, the folding enthalpy in data set [2] was -41.3 kcal/mol.

On to GATCCGCGGACGGATC ((((((....)))))), for which the Tm in data set [1] was determined as 56.2 °C. Also, in data set [2], the folding enthalpy is -37.5 kcal/mol.

Consider GCTCATGGAAACGTGAGC (((((.(....).))))), for which, in data set [1], the Tm amounted to 53.4 °C. In addition, the folding enthalpy in data set [2] is -47.5 kcal/mol.
